Test results as given in ChEMBL document CHEMBL3232818, “Imidazole-derived 2-[N-carbamoylmethyl-alkylamino]acetic acids, substrate-dependent modulators of insulin-degrading enzyme in amyloid-β hydrolysis” (Eur J Med Chem, 2014).
Values after ≈ are worked out from the molar mass of the structure shown. Active and inactive are the calls of the source. The rule behind the calls is not given here.

What was measured:
[1] = PBS-octanol partition coefficient, log D of the compound; assay type: physicochemical
[2] = molecular target: Angiotensin-converting enzyme (Homo sapiens, UniProt P12821); experiment: Inhibition of human ACE-mediated amyloid beta hydrolysis
[3] = molecular target: Disintegrin and metalloproteinase domain-containing protein 17 (Homo sapiens, UniProt P78536); experiment: Inhibition of human recombinant TACE-mediated amyloid beta hydrolysis after 5 mins by fluorimetry assay
Neprilysin = Neprilysin (Homo sapiens, UniProt P08473); experiment: Inhibition of human NEP-mediated amyloid beta hydrolysis
[4] = Half life in IHH cell culture medium at 10 uM by LC-MS/MS analysis; assay type: physicochemical, HH
Procedure, shortened: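 Stability measured in William's E medium with 10% fetal calf serum.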

Interstitial collagenase = molecular target: T1, Interstitial collagenase (Homo sapiens, UniProt P03956); experiment: Inhibition of human recombinant MMP1-mediated amyloid beta hydrolysis using DNP-Pro-Cha-Gly- Cys(Me)-His-Ala- Lys(n-Me-Abz)-NH2 as substrate after 40 mins by fluorimetry assay
T1 sequence (P03956 whole entry): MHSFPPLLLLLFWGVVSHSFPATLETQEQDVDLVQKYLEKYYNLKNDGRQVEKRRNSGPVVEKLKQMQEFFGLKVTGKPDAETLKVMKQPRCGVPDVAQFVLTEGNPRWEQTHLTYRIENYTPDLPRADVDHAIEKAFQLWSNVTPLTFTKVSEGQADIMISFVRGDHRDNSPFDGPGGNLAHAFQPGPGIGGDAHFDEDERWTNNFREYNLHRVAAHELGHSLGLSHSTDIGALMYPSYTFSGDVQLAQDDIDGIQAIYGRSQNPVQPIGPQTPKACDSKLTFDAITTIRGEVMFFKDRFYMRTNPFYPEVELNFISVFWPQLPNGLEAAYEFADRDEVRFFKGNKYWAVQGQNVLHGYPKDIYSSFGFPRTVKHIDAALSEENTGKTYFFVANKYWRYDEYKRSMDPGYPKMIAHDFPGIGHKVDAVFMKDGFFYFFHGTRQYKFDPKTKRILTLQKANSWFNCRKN

Collagenase 3 = Collagenase 3 (Homo sapiens, UniProt P45452); experiment: Inhibition of human recombinant MMP13-mediated amyloid beta hydrolysis after 10 mins by fluorimetry assay
[5] = molecular target: T2, Endothelin-converting enzyme 1 (Homo sapiens, UniProt P42892); experiment: Inhibition of human recombinant ECE1-mediated amyloid beta hydrolysis after 45 mins by fluorimetry assay
T2 sequence (P42892 whole entry): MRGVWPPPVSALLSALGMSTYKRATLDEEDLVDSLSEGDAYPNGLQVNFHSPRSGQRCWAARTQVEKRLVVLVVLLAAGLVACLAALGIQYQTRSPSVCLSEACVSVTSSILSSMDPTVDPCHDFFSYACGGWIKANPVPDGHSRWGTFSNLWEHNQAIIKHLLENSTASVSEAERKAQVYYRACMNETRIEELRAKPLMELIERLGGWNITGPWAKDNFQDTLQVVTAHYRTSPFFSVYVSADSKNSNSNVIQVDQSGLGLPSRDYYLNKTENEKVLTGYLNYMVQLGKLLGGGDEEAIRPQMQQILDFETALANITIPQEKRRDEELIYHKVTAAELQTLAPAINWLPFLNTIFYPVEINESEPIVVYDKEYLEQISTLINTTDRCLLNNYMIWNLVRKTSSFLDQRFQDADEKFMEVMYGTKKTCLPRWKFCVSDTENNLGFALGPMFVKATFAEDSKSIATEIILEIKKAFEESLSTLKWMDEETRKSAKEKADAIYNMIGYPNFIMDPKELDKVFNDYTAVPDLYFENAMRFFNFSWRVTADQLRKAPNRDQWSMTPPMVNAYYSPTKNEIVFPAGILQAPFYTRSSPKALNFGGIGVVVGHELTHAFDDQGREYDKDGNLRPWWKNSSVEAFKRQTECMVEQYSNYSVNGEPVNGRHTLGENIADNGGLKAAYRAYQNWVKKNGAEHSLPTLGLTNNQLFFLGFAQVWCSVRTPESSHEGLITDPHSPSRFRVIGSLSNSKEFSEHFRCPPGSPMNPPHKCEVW

[6] = Half life in human liver microsomes at 1 uM by LC-MS/MS analysis; assay type: ADME
[7] = Half life in mouse plasma at 10 uM by LC-MS/MS analysis; assay type: ADME, cell-free
[8] = Solubility of the compound in PBS at pH 7.4; assay type: physicochemical
[9] = molecular target: Angiotensin-converting enzyme 2 (Homo sapiens, UniProt Q9BYF1); experiment: Inhibition of human recombinant ACE2-mediated amyloid beta hydrolysis using Mca-Tyr-Val-Ala-Asp-Pro-Ala-Lys-(DNP)-OH as substrate after 20 mins by fluorimetry assay
Insulin-degrading enzyme = molecular target: T3, Insulin-degrading enzyme (Homo sapiens, UniProt P14735); experiment: (§1) Inhibition of human recombinant IDE-mediated amyloid beta (16 to 23) hydrolysis using ATTO 655-Cys-Lys-Leu-Val-Phe-Phe-Ala-Glu-Asp-Trp as substrate preincubated for 10 mins measured after 30 mins by spectrophotometer analysis
T3 sequence (P14735 whole entry): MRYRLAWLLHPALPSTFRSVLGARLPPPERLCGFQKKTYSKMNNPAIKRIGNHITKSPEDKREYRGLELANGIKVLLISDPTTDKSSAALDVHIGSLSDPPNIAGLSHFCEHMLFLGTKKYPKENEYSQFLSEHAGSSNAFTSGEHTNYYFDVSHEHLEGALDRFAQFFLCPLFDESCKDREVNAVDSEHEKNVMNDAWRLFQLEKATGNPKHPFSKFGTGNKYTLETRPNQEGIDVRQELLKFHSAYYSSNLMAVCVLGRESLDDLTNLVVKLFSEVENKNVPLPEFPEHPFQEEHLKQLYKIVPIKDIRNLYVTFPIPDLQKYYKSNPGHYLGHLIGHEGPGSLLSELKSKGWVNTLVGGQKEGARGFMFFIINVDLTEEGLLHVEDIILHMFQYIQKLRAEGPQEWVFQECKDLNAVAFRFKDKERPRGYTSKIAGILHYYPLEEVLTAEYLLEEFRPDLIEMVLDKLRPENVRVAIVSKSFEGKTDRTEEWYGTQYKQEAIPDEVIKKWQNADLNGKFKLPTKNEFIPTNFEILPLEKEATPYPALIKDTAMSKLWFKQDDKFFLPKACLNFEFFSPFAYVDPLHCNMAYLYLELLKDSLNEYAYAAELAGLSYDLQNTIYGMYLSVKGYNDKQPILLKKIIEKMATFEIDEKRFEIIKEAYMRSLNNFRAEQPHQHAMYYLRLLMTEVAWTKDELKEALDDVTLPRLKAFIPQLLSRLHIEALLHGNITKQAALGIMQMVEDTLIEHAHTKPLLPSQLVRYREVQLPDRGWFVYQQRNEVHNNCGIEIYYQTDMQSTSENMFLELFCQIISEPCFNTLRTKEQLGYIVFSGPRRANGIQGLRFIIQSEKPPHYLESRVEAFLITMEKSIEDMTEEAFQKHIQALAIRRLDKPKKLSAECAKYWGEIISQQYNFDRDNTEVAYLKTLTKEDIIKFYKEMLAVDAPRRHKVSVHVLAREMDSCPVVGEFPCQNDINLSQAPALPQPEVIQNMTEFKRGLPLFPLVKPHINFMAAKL

[10] = molecular target: Insulin-degrading enzyme (Homo sapiens) (UniProt P14735); experiment: as §1
[11] = molecular target: Insulin-degrading enzyme (Homo sapiens) (UniProt P14735); experiment: Reversible inhibition of human recombinant IDE-mediated amyloid beta (16 to 23) hydrolysis using ATTO 655-Cys-Lys-Leu-Val-Phe-Phe-Ala-Glu-Asp-Trp as substrate at 20 uM preincubated for 20 mins measured measured after 100 fold dilution by spectrophotometer analysis
[12] = molecular target: Insulin-degrading enzyme (Homo sapiens) (UniProt P14735); experiment: Competitive inhibition of human recombinant IDE-mediated amyloid beta (16 to 23) hydrolysis using ATTO 655-Cys-Lys-Leu-Val-Phe-Phe-Ala-Glu-Asp-Trp as substrate
Procedure, shortened: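 Human recombinant IDE (1.87 ng/μL) preincubated 10 min at 37 °C with compound in 50 mM Hepes, 100 mM NaCl, pH 7.4. Reaction started with quenched ATTO 655-labelled peptide substrate (5 μM final), 1% DMSO final. Fluorescence read after 30 min (ex 635, em 750 nm). 8-point dose-response curves, average of at least three independent measurements. EDTA reference (2 mM).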

Chain of Angiotensin-converting enzyme 2 (Q9BYF1 whole entry): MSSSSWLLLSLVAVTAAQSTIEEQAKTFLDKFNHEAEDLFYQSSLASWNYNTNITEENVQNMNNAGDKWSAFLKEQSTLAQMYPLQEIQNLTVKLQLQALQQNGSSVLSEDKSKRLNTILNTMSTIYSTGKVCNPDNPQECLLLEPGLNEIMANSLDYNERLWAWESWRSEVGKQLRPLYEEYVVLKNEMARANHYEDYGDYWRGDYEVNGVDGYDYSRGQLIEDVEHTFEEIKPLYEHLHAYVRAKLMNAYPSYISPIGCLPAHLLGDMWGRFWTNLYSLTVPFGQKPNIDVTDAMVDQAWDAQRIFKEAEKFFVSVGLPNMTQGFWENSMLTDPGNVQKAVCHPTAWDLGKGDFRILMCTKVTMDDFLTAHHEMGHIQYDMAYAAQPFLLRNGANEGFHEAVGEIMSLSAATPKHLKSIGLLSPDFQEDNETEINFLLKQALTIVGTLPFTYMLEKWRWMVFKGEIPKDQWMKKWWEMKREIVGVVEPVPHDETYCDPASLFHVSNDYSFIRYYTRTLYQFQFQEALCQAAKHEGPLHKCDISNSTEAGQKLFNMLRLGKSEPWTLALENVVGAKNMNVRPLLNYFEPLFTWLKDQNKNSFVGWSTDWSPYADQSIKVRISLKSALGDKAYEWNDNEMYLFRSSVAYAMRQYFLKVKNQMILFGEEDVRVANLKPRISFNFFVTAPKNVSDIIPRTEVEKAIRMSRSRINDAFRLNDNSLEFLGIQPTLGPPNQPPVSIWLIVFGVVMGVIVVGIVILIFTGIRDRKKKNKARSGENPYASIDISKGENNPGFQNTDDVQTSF
Chain of Disintegrin and metalloproteinase domain-containing protein 17 (P78536 whole entry, the tested form may be a part): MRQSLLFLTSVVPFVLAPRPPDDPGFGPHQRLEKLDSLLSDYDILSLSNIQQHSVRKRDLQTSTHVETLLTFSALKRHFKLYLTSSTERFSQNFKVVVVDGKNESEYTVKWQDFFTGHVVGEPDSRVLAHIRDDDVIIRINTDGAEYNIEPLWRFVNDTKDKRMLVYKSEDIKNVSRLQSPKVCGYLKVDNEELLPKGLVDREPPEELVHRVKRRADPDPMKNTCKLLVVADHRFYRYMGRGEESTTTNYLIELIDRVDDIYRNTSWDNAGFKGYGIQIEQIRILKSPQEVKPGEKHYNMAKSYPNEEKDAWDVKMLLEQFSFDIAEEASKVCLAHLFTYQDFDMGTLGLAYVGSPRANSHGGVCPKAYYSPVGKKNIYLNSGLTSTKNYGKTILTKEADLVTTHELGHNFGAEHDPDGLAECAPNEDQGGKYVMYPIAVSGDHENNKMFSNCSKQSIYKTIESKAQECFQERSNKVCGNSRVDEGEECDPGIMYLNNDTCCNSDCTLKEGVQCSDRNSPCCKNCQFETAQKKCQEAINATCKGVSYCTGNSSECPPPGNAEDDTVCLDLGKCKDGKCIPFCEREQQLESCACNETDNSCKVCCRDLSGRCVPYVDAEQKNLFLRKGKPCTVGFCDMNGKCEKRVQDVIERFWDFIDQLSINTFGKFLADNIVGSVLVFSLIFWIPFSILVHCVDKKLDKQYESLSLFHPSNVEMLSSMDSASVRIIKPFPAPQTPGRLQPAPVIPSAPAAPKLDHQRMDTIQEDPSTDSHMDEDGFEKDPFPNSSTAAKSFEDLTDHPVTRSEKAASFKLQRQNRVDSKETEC
Chain of Neprilysin (P08473 whole entry): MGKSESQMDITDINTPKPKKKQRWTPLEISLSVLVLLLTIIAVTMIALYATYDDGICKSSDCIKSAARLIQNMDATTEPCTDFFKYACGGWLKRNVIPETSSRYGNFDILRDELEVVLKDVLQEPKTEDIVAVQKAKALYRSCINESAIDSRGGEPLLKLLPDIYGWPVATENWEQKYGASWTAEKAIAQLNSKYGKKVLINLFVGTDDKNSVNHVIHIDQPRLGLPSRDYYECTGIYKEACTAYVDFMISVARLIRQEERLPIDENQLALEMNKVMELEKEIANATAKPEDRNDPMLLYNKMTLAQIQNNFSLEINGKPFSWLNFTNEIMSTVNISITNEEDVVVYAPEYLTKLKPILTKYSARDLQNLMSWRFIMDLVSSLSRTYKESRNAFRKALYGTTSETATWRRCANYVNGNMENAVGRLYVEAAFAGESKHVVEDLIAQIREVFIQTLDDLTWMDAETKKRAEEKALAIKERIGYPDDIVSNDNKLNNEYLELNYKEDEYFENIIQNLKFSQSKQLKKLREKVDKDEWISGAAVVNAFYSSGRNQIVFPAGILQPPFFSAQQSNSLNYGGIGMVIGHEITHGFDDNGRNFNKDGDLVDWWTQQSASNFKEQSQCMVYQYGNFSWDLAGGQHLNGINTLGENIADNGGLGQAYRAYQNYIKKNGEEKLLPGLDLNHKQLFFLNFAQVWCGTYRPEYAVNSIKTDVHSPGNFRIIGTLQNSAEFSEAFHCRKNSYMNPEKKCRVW
Chain of Angiotensin-converting enzyme (P12821 whole entry, the tested form may be a part): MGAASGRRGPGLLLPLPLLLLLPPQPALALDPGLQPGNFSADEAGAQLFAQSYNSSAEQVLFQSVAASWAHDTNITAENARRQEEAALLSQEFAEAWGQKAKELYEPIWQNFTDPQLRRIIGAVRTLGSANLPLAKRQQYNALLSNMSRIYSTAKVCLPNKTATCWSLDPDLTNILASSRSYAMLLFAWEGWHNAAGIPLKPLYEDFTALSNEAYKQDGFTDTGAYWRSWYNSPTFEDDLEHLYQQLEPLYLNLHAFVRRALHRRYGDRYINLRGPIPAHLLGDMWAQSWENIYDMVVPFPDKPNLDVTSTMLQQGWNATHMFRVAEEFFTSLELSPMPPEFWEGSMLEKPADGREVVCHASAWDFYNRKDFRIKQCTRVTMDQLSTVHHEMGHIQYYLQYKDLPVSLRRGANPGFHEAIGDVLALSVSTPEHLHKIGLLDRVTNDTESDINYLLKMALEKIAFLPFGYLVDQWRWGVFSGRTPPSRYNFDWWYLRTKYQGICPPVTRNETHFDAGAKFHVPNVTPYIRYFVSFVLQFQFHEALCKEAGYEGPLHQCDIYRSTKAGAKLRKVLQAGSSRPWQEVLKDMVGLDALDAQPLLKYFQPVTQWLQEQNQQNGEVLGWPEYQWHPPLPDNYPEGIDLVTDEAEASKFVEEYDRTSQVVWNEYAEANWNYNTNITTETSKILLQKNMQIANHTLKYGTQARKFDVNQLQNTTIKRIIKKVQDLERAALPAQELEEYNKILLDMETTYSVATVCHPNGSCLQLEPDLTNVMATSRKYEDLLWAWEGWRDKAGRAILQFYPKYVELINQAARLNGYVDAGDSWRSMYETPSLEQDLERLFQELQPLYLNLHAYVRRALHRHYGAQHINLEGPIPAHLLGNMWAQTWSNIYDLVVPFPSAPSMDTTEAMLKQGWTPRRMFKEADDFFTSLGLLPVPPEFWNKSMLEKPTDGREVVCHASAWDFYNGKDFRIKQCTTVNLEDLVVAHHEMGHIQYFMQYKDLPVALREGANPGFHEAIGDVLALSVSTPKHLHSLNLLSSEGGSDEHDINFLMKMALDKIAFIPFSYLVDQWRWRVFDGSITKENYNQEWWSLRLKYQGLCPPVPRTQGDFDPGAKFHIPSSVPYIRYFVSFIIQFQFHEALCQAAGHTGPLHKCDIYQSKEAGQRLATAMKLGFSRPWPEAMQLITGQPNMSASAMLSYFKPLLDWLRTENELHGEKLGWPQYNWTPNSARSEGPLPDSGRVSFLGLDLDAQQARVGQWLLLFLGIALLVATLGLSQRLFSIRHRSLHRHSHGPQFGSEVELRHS

CNC(=O)[C@H](Cc1c[nH]cn1)NC(=O)CN(CCCc1ccccc1)CC(=O)O
logD [1]: -1.4 | IC50 [2]: > 100 µM | IC50 [3]: > 100 µM | IC50 (Neprilysin): > 100 µM | half-life at 10 µM [4]: > 24 h | IC50 (Interstitial collagenase): > 100 µM | IC50 (Collagenase 3): > 100 µM | IC50 [5]: > 100 µM | half-life at 1 µM [6]: > 0.667 h | half-life at 10 µM [7]: > 48 h | solubility [8]: 68 µM (≈ 27.3 µg/mL) | IC50 [9]: > 100 µM

COC(=O)[C@H](Cc1c[nH]cn1)NC(=O)CN(CC(=O)O)C(=O)c1ccccc1
IC50 (Insulin-degrading enzyme): > 100 µM

COC(=O)[C@H](Cc1c[nH]cn1)NC(=O)CN(CC(=O)O)Cc1ccccc1
inhibition [10]: Dose-dependent effect | inhibition [11]: Active | inhibition [12]: Active
